From ChEMBL document CHEMBL1641437, “New furin inhibitors based on weakly basic amidinohydrazones” (Bioorg Med Chem Lett, 2011)

Legend:
Furin = Furin (Homo sapiens, UniProt P09958); test: Inhibition of human recombinant furin by fluorescence plate reader analysis
Procedure, shortened: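 Recombinant human furin, 0.95 nM, with fluorogenic pyroGlu-Arg-Thr-Lys-Arg-AMC at 5, 20 and 50 substrate concentrations, in 100 mM HEPES pH 7.0 with 0.2% Triton X-100, 2 mM CaCl2, 0.02% sodium azide, 1 mg/mL BSA; room temperature. AMC release read by fluorescence (ex 380, em 460 nm); Ki obtained by Dixon plot.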

[1] = target: T1, Subtilisin Carlsberg (Bacillus licheniformis) (UniProt P00780); test: Inhibition of Bacillus licheniformis subtilisin at 100 uM relative to control
T1 sequence (whole entry): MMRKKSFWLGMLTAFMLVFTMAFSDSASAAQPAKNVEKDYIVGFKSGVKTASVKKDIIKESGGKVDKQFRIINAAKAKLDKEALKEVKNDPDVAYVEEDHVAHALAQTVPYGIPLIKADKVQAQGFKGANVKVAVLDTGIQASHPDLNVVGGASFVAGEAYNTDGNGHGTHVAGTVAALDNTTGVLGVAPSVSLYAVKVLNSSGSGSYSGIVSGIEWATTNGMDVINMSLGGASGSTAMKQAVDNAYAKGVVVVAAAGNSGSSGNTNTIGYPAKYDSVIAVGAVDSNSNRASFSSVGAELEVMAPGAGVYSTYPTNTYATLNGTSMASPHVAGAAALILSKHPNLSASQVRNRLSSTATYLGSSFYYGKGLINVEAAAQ

Prothrombin = Prothrombin (Homo sapiens, UniProt P00734); test: Inhibition of thrombin
[2] = Inhibition of trypsin
Coagulation factor X = Coagulation factor X (Homo sapiens, UniProt P00742); test: Inhibition of factor 10a
Sequence of Coagulation factor X (P00742 41-179 limits assumed): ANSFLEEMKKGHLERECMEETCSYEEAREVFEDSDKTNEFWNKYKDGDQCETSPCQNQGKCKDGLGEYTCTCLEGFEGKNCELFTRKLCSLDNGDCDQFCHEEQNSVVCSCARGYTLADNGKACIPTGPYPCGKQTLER
Sequence of Coagulation factor X (P00742 235-488 limits assumed): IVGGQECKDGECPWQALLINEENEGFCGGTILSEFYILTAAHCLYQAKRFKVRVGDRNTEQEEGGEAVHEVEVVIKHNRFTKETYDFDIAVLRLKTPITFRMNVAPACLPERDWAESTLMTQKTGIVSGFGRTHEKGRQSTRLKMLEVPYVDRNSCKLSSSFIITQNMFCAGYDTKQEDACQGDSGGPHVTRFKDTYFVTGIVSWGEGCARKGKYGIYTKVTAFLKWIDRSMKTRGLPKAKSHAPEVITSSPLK

Plasminogen = Plasminogen (Homo sapiens, UniProt P00747); test: Inhibition of plasmin
Sequence of Plasminogen (P00747 97-580 limits assumed): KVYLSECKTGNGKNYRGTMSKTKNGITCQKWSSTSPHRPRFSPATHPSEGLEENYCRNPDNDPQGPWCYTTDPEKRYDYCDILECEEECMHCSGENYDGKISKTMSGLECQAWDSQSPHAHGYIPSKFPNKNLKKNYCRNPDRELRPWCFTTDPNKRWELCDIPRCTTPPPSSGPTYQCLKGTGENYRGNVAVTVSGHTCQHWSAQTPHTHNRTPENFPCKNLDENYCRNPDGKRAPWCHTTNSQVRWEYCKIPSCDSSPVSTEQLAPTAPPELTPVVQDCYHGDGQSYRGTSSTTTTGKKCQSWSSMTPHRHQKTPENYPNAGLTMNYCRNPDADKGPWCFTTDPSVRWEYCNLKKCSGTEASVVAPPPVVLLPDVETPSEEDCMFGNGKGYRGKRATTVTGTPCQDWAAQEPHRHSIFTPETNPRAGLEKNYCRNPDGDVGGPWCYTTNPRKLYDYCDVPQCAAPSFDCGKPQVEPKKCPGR
Sequence of Plasminogen (P00747 581-810 limits assumed): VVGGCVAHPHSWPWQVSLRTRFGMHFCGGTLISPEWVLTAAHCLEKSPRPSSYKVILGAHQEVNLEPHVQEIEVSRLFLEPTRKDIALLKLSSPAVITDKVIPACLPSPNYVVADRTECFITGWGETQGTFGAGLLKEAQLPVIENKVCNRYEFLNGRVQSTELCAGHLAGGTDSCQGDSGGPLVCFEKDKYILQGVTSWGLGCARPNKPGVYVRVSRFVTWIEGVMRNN

Sequence of Furin (P09958 whole entry): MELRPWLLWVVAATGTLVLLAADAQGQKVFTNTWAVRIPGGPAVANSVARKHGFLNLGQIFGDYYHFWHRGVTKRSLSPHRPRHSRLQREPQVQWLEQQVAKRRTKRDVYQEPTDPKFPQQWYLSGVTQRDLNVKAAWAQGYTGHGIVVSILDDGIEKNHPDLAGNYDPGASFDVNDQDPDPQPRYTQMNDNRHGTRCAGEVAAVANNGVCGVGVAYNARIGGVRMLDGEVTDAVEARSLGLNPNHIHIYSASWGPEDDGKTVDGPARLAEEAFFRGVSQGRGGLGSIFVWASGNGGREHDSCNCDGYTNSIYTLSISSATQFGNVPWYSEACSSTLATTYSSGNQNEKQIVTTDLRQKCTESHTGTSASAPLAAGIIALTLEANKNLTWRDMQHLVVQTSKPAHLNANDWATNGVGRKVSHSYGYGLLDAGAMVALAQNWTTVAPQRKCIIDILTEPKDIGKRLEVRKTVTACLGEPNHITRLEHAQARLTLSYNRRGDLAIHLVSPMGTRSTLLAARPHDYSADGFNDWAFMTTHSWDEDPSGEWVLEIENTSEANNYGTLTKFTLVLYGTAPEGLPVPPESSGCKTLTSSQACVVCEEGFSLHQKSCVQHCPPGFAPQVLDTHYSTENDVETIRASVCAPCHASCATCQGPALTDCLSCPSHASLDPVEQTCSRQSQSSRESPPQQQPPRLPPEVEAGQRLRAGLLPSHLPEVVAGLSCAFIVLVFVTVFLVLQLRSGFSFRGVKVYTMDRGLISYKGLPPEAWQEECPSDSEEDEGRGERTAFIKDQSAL

Row | Ki (Furin) | inhibition [1] | Ki (Prothrombin) | Ki [2] | Ki (Coagulation factor X) | Ki (Plasminogen) | SMILES
1 | > 500 µM | – | – | – | – | – | N=C(N)N/N=C/c1ccccc1
2 | 1.35 µM | – | – | – | – | – | C/C(=N/NC(=N)N)c1cc(OCC(=O)Nc2ccccc2)cc(/C(C)=N\NC(=N)N)c1
3 | 1.55 µM | – | 32 µM | 59 µM | 80 µM | 400 µM | C/C(=N\NC(=N)N)c1cc(NS(=O)(=O)c2ccccc2)cc(/C(C)=N/NC(=N)N)c1
4 | 27.9 µM | – | – | – | – | – | N=C(N)NNC(=O)c1cccc(C(=O)NNC(=N)N)c1
5 | 11.5 µM | 4.4% | – | – | – | – | N=C(N)N/N=C/c1cccc(/C=N/NC(=N)N)c1
6 | 44 µM | – | – | – | – | – | C/C(=N\NC(=N)N)c1ccc(Oc2ccc(/C(C)=N/NC(=N)N)cc2)cc1
7 | 1.42 µM | – | 1000 µM | 110 µM | 1000 µM | 1000 µM | C/C(=N\NC(=N)N)c1cc(NC(=O)CCCCCNC(=N)N)cc(/C(C)=N/NC(=N)N)c1
8 | 1.13 µM | – | 1000 µM | 68 µM | 1000 µM | 1000 µM | C/C(=N\NC(=N)N)c1cc(NC(=O)[C@H](N)CCCNC(=N)N)cc(/C(C)=N/NC(=N)N)c1
9 | 1.46 µM | – | – | – | – | – | C/C(=N/NC(=N)N)c1cccc(OCC(=O)Nc2cc(/C(C)=N\NC(=N)N)cc(/C(C)=N/NC(=N)N)c2)c1
10 | 173 µM | – | 1000 µM | – | – | – | NC(N)=NNC(=O)c1ccc(C(=O)NN=C(N)N)cc1
11 | 1.84 µM | 7.9% | 786 µM | – | – | – | C/C(=N\NC(=N)N)c1ccc(/C(C)=N/NC(=N)N)cc1
12 | 1.2 µM | – | 1000 µM | 12 µM | 1000 µM | 110 µM | C/C(=N\NC(=N)N)c1cc(NC(=O)CCCN)cc(/C(C)=N/NC(=N)N)c1
13 | 4.78 µM | 0% | – | – | – | – | C/C(=N\NC(=N)N)c1cccc(/C(C)=N/NC(=N)N)c1
14 | 0.46 µM | 7.9% | 800 µM | 2.8 µM | 16 µM | 1000 µM | C/C(=N\NC(=N)N)c1cc(NC(=O)CCCNC(=N)N)cc(/C(C)=N/NC(=N)N)c1
15 | 1.13 µM | 7.7% | – | – | – | – | C/C(=N/NC(=N)N)c1cc(NC(=O)CC(=O)Nc2cc(/C(C)=N/NC(=N)N)cc(/C(C)=N/NC(=N)N)c2)cc(/C(C)=N/NC(=N)N)c1
16 | 1.94 µM | – | – | – | – | – | C/C(=N/NC(=N)N)c1cc(NC(=O)COc2ccc(/C(C)=N/NC(=N)N)cc2)cc(/C(C)=N/NC(=N)N)c1
17 | 5.61 µM | – | – | – | – | – | C/C(=N/NC(=N)N)c1cc(NC(=O)COc2ccccc2)cc(/C(C)=N/NC(=N)N)c1
18 | 1.82 µM | – | – | – | – | – | C/C(=N\NC(=N)N)c1cc(N)cc(/C(C)=N/NC(=N)N)c1
19 | 1.04 µM | – | 1000 µM | 23 µM | 1000 µM | 1000 µM | C/C(=N\NC(=N)N)c1cc(NC(=O)CCCCNC(=N)N)cc(/C(C)=N/NC(=N)N)c1
20 | 17.3 µM | – | – | – | – | – | N=C(N)N/N=C1\C/C(=N\NC(=N)N)c2ccccc21
21 | 0.58 µM | – | 0.86 µM | – | – | – | C/C(=N/NC(=N)N)c1cc(OCC(=O)Nc2cc(/C(C)=N\NC(=N)N)cc(/C(C)=N/NC(=N)N)c2)cc(/C(C)=N\NC(=N)N)c1

Row | SMILES | Ki (Furin) | inhibition [1] | Ki (Prothrombin) | Ki [2] | Ki (Coagulation factor X) | Ki (Plasminogen)
22 | C/C(=N\NC(=N)N)c1ccccc1 | 273 µM | – | – | – | – | –
23 | N=C(N)N/N=C/c1ccc(/C=N/NC(=N)N)cc1 | 1.47 µM | 0% | 68 µM | – | – | –
24 | N=C(N)NNC(=O)c1ccccc1 | 376 µM | – | – | – | – | –
